# Measurements: ChEMBL document CHEMBL5329156, “Discovery and development of novel substituted monohydrazides as potent antifungal agents” (RSC Med Chem, 2023)
# Experiments:
# [Candida] auris [1] = Antifungal activity against Candida auris AR Bank # 390 assessed as fungal growth inhibition by double dilution method; assay type: functional; conditions: Candidozyma auris
# Summary of the method: (§1)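 Broth microdilution after CLSI M27-A3/M38-A2 with minor changes. Single colony grown overnight in YPD at 35 °C, 200 rpm. Compound final range 0.06-31.3 µg/mL; incubated 48 h at 35 °C.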
# Candida albicans [2] = experiment: Antifungal activity against Candida albicans ATCC 10231 assessed as fungal growth inhibition by double dilution method; assay type: functional; summary of the method: as §1
# Candida albicans [3] = experiment: Antifungal activity against itraconazole/fluconazole susceptible Candida albicans ATCC MYA-2876 assessed as fungal growth inhibition by double dilution method; assay type: functional
# Summary of the method: (§2)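 Broth microdilution after CLSI M27-A3/M38-A2 with minor modifications. A single colony was grown overnight in YPD at 35 °C with shaking at 200 rpm. Cells were mixed 1:1 with compound (final 0.06-31.3 µg/mL, from DMSO stocks) and incubated 48 h at 35 °C.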
# Aspergillus fumigatus [4] = experiment: Antifungal activity against Aspergillus fumigatus NRRL 5109 assessed as fungal growth inhibition by double dilution method; assay type: functional
# Nakaseomyces glabratus [5] = experiment: Antifungal activity against Candida glabrata ATCC 22019 assessed as fungal growth inhibition by double dilution method; assay type: functional; summary of the method: as §1
# HepG2 = experiment: Cytotoxicity against human HepG2 cells assessed as reduction in cell viability upto 31.3 microg/ml; assay type: toxicity, cell-based; conditions: dose < 31.3 µg/ml
# Summary of the method: (§3)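 Cells in DMEM with 10% FBS and 1% Pen/Strep, seeded at 10,000 cells/well and held overnight at 37 °C, 5% CO2. Compounds added at final 31.3-0.12 µg/mL (0.05% DMSO vehicle) for 24 h. Resazurin then added for 6 h; fluorescence read at ex 560/em 590. Triton X-100 1% as positive control; values normalized to vehicle. Run in quadruplicate.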
# Candida albicans [6] = experiment: Antifungal activity against itraconazole/fluconazole resistant Candida albicans ATCC 90819 assessed as fungal growth inhibition by double dilution method; assay type: functional; summary of the method: as §2
# [Candida] auris [7] = Antifungal activity against Candida auris AR Bank # 389 assessed as fungal growth inhibition by double dilution method; assay type: functional; conditions: Candidozyma auris; summary of the method: as §1
# Candida duobushaemulonii [8] = experiment: Antifungal activity against Candida duobushaemulonii AR Bank # 391 assessed as fungal growth inhibition by double dilution method; assay type: functional; conditions: Candidozyma duobushaemuli; summary of the method: as §1
# [Candida] auris [9] = Antifungal activity against Candida auris AR Bank # 383 assessed as fungal growth inhibition by double dilution method; assay type: functional; conditions: Candidozyma auris; summary of the method: as §1
# [Candida] auris [10] = Antifungal activity against Candida auris AR Bank # 382 assessed as fungal growth inhibition by double dilution method; assay type: functional; conditions: Candidozyma auris; summary of the method: as §1
# Candida duobushaemulonii [11] = experiment: Antifungal activity against Candida duobushaemulonii AR Bank # 394 assessed as fungal growth inhibition by double dilution method; assay type: functional; conditions: Candidozyma duobushaemuli; summary of the method: as §1
# [Candida] auris [12] = Antifungal activity against Candida auris AR Bank # 388 assessed as fungal growth inhibition by double dilution method; assay type: functional; conditions: Candidozyma auris; summary of the method: as §1
# Aspergillus terreus = experiment: Antifungal activity against Aspergillus terreus ATCC MYA-3633 assessed as fungal growth inhibition by double dilution method; assay type: functional
# [Candida] haemuloni [13] = Antifungal activity against Candida haemulonii AR Bank # 395 assessed as fungal growth inhibition by double dilution method; assay type: functional; conditions: Candidozyma haemuli; summary of the method: as §1
# Saccharomyces cerevisiae [14] = experiment: Antifungal activity against Saccharomyces cerevisiae AR Bank # 400 assessed as fungal growth inhibition by double dilution method; assay type: functional; summary of the method: as §1
# Clavispora lusitaniae = experiment: Antifungal activity against Clavispora lusitaniae AR Bank # 398 assessed as fungal growth inhibition by double dilution method; assay type: functional; summary of the method: as §1
# [Candida] auris [15] = Antifungal activity against Candida auris AR Bank # 386 assessed as fungal growth inhibition by double dilution method; assay type: functional; conditions: Candidozyma auris; summary of the method: as §1
# [Candida] auris [16] = Antifungal activity against Candida auris AR Bank # 385 assessed as fungal growth inhibition by double dilution method; assay type: functional; conditions: Candidozyma auris; summary of the method: as §1
# Nakaseomyces glabratus [17] = experiment: Antifungal activity against Candida glabrata ATCC 2001 assessed as fungal growth inhibition by double dilution method; assay type: functional; summary of the method: as §1
# [Candida] auris [18] = Antifungal activity against Candida auris AR Bank # 0384 assessed as fungal growth inhibition by double dilution method; assay type: functional; conditions: Candidozyma auris; summary of the method: as §1
# Candida albicans [19] = experiment: Antifungal activity against Candida albicans ATCC 64124 assessed as fungal growth inhibition by double dilution method; assay type: functional; summary of the method: as §2
# Saccharomyces cerevisiae [20] = experiment: Antifungal activity against Saccharomyces cerevisiae AR Bank # 399 assessed as fungal growth inhibition by double dilution method; assay type: functional; summary of the method: as §1
# Pichia kudriavzevii [21] = experiment: Antifungal activity against Pichia kudriavzevii AR Bank # 397 assessed as fungal growth inhibition by double dilution method; assay type: functional; summary of the method: as §1
# Candida albicans [22] = experiment: Antifungal activity against itraconazole/fluconazole resistant Candida albicans ATCC MYA-1237 assessed as fungal growth inhibition by double dilution method; assay type: functional; summary of the method: as §2
# Kodamaea ohmeri = experiment: Antifungal activity against Kodamaea ohmeri AR Bank # 396 assessed as fungal growth inhibition by double dilution method; assay type: functional; summary of the method: as §1
# [Candida] auris [23] = Antifungal activity against Candida auris AR Bank # 0390 assessed as fungal growth inhibition by double dilution method; assay type: functional; conditions: Candidozyma auris; summary of the method: as §1
# [Candida] auris [24] = Antifungal activity against Candida auris AR Bank # 381 assessed as fungal growth inhibition by double dilution method; assay type: functional; conditions: Candidozyma auris; summary of the method: as §1
# Pichia kudriavzevii [25] = experiment: Antifungal activity against Pichia kudriavzevii ATCC 6258 assessed as fungal growth inhibition by double dilution method; assay type: functional; summary of the method: as §1
# Candida albicans [26] = experiment: Antifungal activity against itraconazole/fluconazole resistant Candida albicans ATCC MYA-1003 assessed as fungal growth inhibition by double dilution method; assay type: functional; summary of the method: as §2
# [Candida] auris [27] = Antifungal activity against Candida auris AR Bank # 387 assessed as fungal growth inhibition by double dilution method; assay type: functional; conditions: Candidozyma auris; summary of the method: as §1
# [Candida] haemuloni [28] = Antifungal activity against Candida haemulonii AR Bank # 393 assessed as fungal growth inhibition by double dilution method; assay type: functional; conditions: Candidozyma haemuli; summary of the method: as §1
# Aspergillus fumigatus [29] = experiment: Antifungal activity against Aspergillus fumigatus NRRL 6113 assessed as fungal growth inhibition by double dilution method; assay type: functional
# Aspergillus flavus = experiment: Antifungal activity against Aspergillus flavus ATCC MYA-3631 assessed as fungal growth inhibition by double dilution method; assay type: functional
# [Candida] auris [30] = Antifungal activity against Candida auris AR Bank # 384 assessed as fungal growth inhibition by double dilution method; assay type: functional; conditions: Candidozyma auris; summary of the method: as §1
# Candida albicans [31] = experiment: Antifungal activity against itraconazole/fluconazole susceptible Candida albicans ATCC MYA-2310 assessed as fungal growth inhibition by double dilution method; assay type: functional; summary of the method: as §2
# Aspergillus nidulans = experiment: Antifungal activity against Aspergillus nidulans ATCC 38163 assessed as fungal growth inhibition by double dilution method; assay type: functional
# HEK293 = experiment: Cytotoxicity against human HEK-293 cells assessed as reduction in cell viability at 31.3 microg/ml; assay type: toxicity, cell-based; conditions: dose 31.3 µg/ml; summary of the method: as §3
# Cryptococcus neoformans = experiment: Antifungal activity against Cryptococcus neoformans ATCC MYA-895 assessed as fungal growth inhibition by double dilution method; assay type: functional; summary of the method: as §1
# Aspergillus fumigatus [32] = experiment: Antifungal activity against Aspergillus fumigatus NRRL 163 assessed as fungal growth inhibition by double dilution method; assay type: functional
# J774.A1 = experiment: Cytotoxicity against J774A.1 cells assessed as reduction in cell viability at 31.3 microg/ml; assay type: toxicity, cell-based; conditions: mouse, dose 31.3 µg/ml; summary of the method: as §3
# Candida duobushaemulonii [33] = experiment: Antifungal activity against Candida duobushaemulonii AR Bank # 392 assessed as fungal growth inhibition by double dilution method; assay type: functional; conditions: Candidozyma duobushaemuli; summary of the method: as §1
compound,measurement,setting,value
COc1cccc(NNC(=O)c2cnccn2)c1,MIC,[Candida] auris [1],0.98 µg/mL
same,MIC,Candida albicans [2],0.49 µg/mL
same,MIC,Candida albicans [3],1.95 µg/mL
same,MIC,Aspergillus fumigatus [4],7.8 µg/mL
same,MIC,Nakaseomyces glabratus [5],1.95 µg/mL
same,Activity,HepG2,Non-Toxic
same,MIC,Candida albicans [6],1.95 µg/mL
same,MIC,[Candida] auris [7],0.98 µg/mL
same,MIC,Candida duobushaemulonii [8],3.9 µg/mL
same,MIC,[Candida] auris [9],1.95 µg/mL
same,MIC,[Candida] auris [10],0.98 µg/mL
same,MIC,Candida duobushaemulonii [11],1.95 µg/mL
same,MIC,[Candida] auris [12],3.9 µg/mL
same,MIC,Aspergillus terreus,1.95 µg/mL
same,MIC,[Candida] haemuloni [13],0.49 µg/mL
same,MIC,Saccharomyces cerevisiae [14],3.9 µg/mL
same,MIC,Clavispora lusitaniae,1.95 µg/mL
same,MIC,[Candida] auris [15],0.49 µg/mL
same,MIC,[Candida] auris [16],7.8 µg/mL
same,MIC,Nakaseomyces glabratus [17],7.8 µg/mL
same,MIC,[Candida] auris [18],1.95 µg/mL
same,MIC,Candida albicans [19],0.98 µg/mL
same,MIC,Saccharomyces cerevisiae [20],7.8 µg/mL
same,MIC,Pichia kudriavzevii [21],0.49 µg/mL
same,MIC,Candida albicans [22],1.95 µg/mL
same,MIC,Kodamaea ohmeri,0.49 µg/mL
same,MIC,[Candida] auris [23],0.98 µg/mL
same,MIC,[Candida] auris [24],1.95 µg/mL
same,MIC,Pichia kudriavzevii [25],0.49 µg/mL
same,MIC,Candida albicans [26],0.98 µg/mL
same,MIC,[Candida] auris [27],0.98 µg/mL
same,MIC,[Candida] haemuloni [28],0.49 µg/mL
same,MIC,Aspergillus fumigatus [29],> 31.3 µg/mL
same,MIC,Aspergillus flavus,> 31.3 µg/mL
same,MIC,[Candida] auris [30],1.95 µg/mL
same,MIC,Candida albicans [31],1.95 µg/mL
same,MIC,Aspergillus nidulans,1.95 µg/mL
same,Activity,HEK293,Non-Toxic
same,MIC,Cryptococcus neoformans,0.49 µg/mL
same,MIC,Aspergillus fumigatus [32],15.6 µg/mL
same,Activity,J774.A1,Non-Toxic
same,MIC,Candida duobushaemulonii [33],0.98 µg/mL
